Measurements reported in paper PMC3076219 (European journal of immunology, 2009).
Entries after “also recorded” stand apart in the source; their conditions may differ.

Legend:
neutrophils [1] = assay: Calcium mobilization of neutrophils; type: cell-based, human
neutrophils [2] = conditions: ref [27]; cited from earlier work
neutrophils [3] = conditions: cited from earlier work
neutrophils [4] = assay: Neutrophil migration, 24-well Transwell; type: cell-based, human; conditions: Fig. 6H
Summary of the method: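 CFSE-labelled human neutrophils (5 µM, 5 min RT) at 5×10^6/mL in phenol-red-free RPMI 1640 with 1% FBS went in the Transwell upper chamber (3-µm pores). The lower chamber held test peptide (1 or 5 µM) or medium. Some cells were first preincubated 20 min with 10 µM CXCR2 antagonist. After 1 h at 37 °C, migrated cells were read at 495 nm against a standard curve. Quadruplicate; unpaired t-test.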

monocytes [5] = assay: Migration of monocytes, 24-well Transwell; type: cell-based, human; conditions: LL-37 5 µM, Fig. 7F; for stimulation of migration of monocytes: CXCL1 50 nM, WKYMVm 5 µM, ATP 50 µM, BzATP 50 µM, 90 min, 37°C
Summary of the method: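 CFSE-labelled monocytes or THP-1 cells (5 µM, 5 min RT) at 2×10^6/mL in phenol-red-free RPMI 1640 with 1% FBS went in the Transwell upper chamber (3-µm pores). Stimuli in the lower chamber included CXCL1 50 nM, WKYMVm 5 µM and ATP/BzATP 50 µM. Cells were used with or without 20 min preincubation with 10 µM CXCR2 antagonist. Incubation at 37 °C lasted 90 min for monocytes and 2 h for THP-1. Lower-well cells were read at 495 nm against a standard curve, in quadruplicate.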

CXCR2 [6] = assay: Confocal analysis of CXCR2 internalization in neutrophils; type: cell-based, human; conditions: 37°C
Summary of the method: (§1)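 Neutrophils came from citrated donor blood by dextran sedimentation and Ficoll gradient. […] Cells were fixed in 2% paraformaldehyde, permeabilised with saponin and blocked with human serum. Anti-CXCR1 or anti-CXCR2 mAb (4°C), then Alexa 488 anti-mouse IgG, DAPI mount, confocal imaging; three independent experiments.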

[7] = tested on: CXCR1 transfected HEK293 cells; assay: Secondary necrosis of CXCR1 transfected HEK293 cells; type: cell-based; conditions: Supporting information Fig. 4
neutrophils [8] = assay: Cross-desensitization of calcium mobilization of neutrophils; type: cell-based, human
CXCR2 [9] = conditions: ref [33], [34]; cited from earlier work
CXCR2 [10] = assay: CXCR2 surface expression on neutrophils, flow cytometry; type: cell-based, human; conditions: 3h; for CXCR2 surface expression, chemokine treated: 1 nM, 5 nM, 10 nM (50 nM), Fig. 2E-G
CXCR2 [11] = assay: Calcium mobilization in HEK293/CXCR2 cells; type: cell-based, human; conditions: Indo-1; Fig. 7A-B
Summary of the method: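 They were washed in cold PBS, pelleted at 200 × g for 10 min at 4 °C, and resuspended in PBS with Ca/Mg. […] [Ca2+]i was read as the 405:485 nm ratio by flow cytometry, gating on living cells.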

CXCR1 [12] = assay: CXCR1 surface expression on neutrophils, flow cytometry; type: cell-based, human; conditions: 3h; for CXCR1 surface expression, chemokine treated: 1 nM, 5 nM, 10 nM (50 nM), Fig. 2E-G
Summary of the method: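 Human blood neutrophils were isolated by dextran sedimentation and Ficoll (>95% CD16+) and held at 5×10^6/mL in RPMI 1640 with 1% FBS. They were treated 3h with a dose series (test peptide 1–10 µM; chemokines 1, 5, 10, 50 nM) or with 5 µM for 0.5–3h. Cells were blocked in 10% human serum and stained with anti-CXCR1-APC/anti-CXCR2-FITC or anti-P2X7-FITC, plus anti-CD16. Read-out was flow cytometry GMFI.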

CXCR2 [13] = assay: CXCR2 surface expression on monocytes; type: cell-based, human; conditions: Supporting information Fig. 2
[14] = tested on: CXCR2 transfected HEK293 cells; assay: Secondary necrosis of CXCR2 transfected HEK293 cells; type: cell-based; conditions: Supporting information Fig. 4
CXCR1 [15] = assay: Confocal analysis of CXCR1 internalization in neutrophils; type: cell-based, human; conditions: 37°C
Summary of the method: as §1

[16] = tested on: 125I-CXCL8 specific binding sites on neutrophils (CXCR1/2); assay: Competition with 125I-CXCL8 for binding to neutrophils; design: species or system human; conditions: 1.25 nM 125I-CXCL8, 2h on ice, triplicate, dose-dependent, Fig. 5B
CXCR1 [17] = assay: Calcium mobilization in HEK293/CXCR1 cells; type: cell-based, human; conditions: Indo-1; Fig. 7A-B
Summary of the method: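 CXCR1-transfected HEK293 cells were loaded with 5 µM Indo-1-AM in 5 µM pluronic F-127/PBS for 30 min at RT. They were washed in cold PBS, spun at 200 × g for 10 min at 4 °C and suspended in PBS with calcium and magnesium. Stimulation followed baseline recording. Flow cytometric [Ca2+]i was read as the 405:485 nm emission ratio with 351 nm excitation. Three independent experiments.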

CXCR1 [18] = conditions: ref [33], [34]; cited from earlier work
monocytes [19] = assay: Calcium mobilization in monocytes; type: cell-based, human; conditions: ATP or WKYMVm first, then LL-37; Fig. 7D
Summary of the method: (§2)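 Peripheral blood monocytes (kit-isolated from PBMC, CD14-checked) or THP-1 cells at 10^7/mL were loaded with 5 µM Indo-1-AM for 7 min at 37 °C, then held 10 min at RT and washed in cold PBS. Cells were run at 2×10^6/mL in KRP (PBS, 1.5 mM CaCl2, 1.5 mM MgSO4). After baseline they got a first stimulus, then a second. Flow cytometry used 351 nm excitation and the 405:485 nm ratio, gating live cells. Three independent experiments.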

FPR2 = FPR2 surface expression on monocytes; type: cell-based, human; conditions: Supporting information Fig. 2
THP-1 cells = assay: Calcium mobilization in THP-1 cells; type: cell-based; conditions: Fig. 7C
Summary of the method: as §2

neutrophils [20] = conditions: ref [66]; cited from earlier work
[21] = CXCL7 50 nM or CXCL1 50 nM, 60 min, data not shown
[22] = LL-37 5 µM or CXCL8 50 nM, 1 h, Fig. 8
[23] = WKYMVm 1 µM, 10 µM, 100 µM, Fig. 2B

O=C(Nc1ccc([N+](=O)[O-])cc1O)Nc1ccccc1Br [SB225002]
reduction of [Ca2+]i for LL-37 (neutrophils [1]; SB225002 10 µM, then 180 s later LL-37 5 µM, Fig. 6A): > 90%
inhibition of calcium mobilization for ATP (neutrophils [1]; SB225002 10 µM, ATP 5 µM, Fig. 6F): not for fMLF (Fig. 6E), ATP
inhibition of calcium mobilization for CXCL1 (neutrophils [1]; SB225002 10 µM, CXCL1 10 nM, Fig. 6C): complete inhibition
inhibition of calcium mobilization for CXCL7 (neutrophils [1]; SB225002 10 µM, CXCL7 10 nM, Fig. 6B): complete inhibition
inhibition of CXCL8 stimulation ([Ca2+]i) (neutrophils [1]; SB225002 10 µM, CXCL8 10 nM, Fig. 6D): about 50%
inhibition of calcium mobilization for WKYMVm (neutrophils [1]; SB225002 10 µM, WKYMVm 5 µM, Fig. 6G): not for fMLF (Fig. 6E), ATP (Fig. 6F) or WKYMVm
inhibition of calcium mobilization for fMLF (neutrophils [1]; SB225002 10 µM, fMLF 100 nM, Fig. 6E): not for fMLF
inhibition of [Ca2+]i of neutrophils treated with CXCL1 or CXCL8 (neutrophils [2]): dose dependent inhibition
inhibition of neutrophil migration with CXCL1 or CXCL8 (neutrophils [3]; SB225002, ref [27]): dose dependent inhibition
inhibition of CXCL1 and CXCL7 stimulated neutrophil migration (neutrophils [3]; ref [27]): completely inhibited
inhibition of CXCL8 stimulated neutrophil migration (neutrophils [3]; ref [27]): partially inhibited
migration of SB225002 treated controls (neutrophils [4]; SB225002 10 µM without LL-37): did not interfere with cell migration
inhibition of LL-37-induced neutrophil migration (neutrophils [4]; SB225002 10 µM, 20 min pretreatment, LL-37 5 µM, p<0.05): completely inhibited; also recorded: completely block
inhibition of LL-37-stimulated monocyte migration (monocytes [5]; SB225002 10 µM, 20 min preincubation): blocked

CXCL1: recombinant human chemokine, predominantly CXCR2 specific
CXCR2 translocation (internalization) (CXCR2 [6]; [21]): caused only CXCR2 receptor translocation to the cytoplasm
generation of secondary necrotic cells, HEK293/CXCR1 [7]: not with CXCL1
cross-desensitization of response to fMLF by LL-37, CXCL7, CXCL1 (neutrophils [8]; data not shown): do not cross-sensitize fMLF stimulation
affinity for CXCR2 (CXCR2 [9]): high affinity
CXCR2 surface expression, chemokine treated (CXCR2 [10]): down-regulated CXCR2 but not CXCR1 in a limited dose-dependent manner
calcium mobilization in CXCR2 transfected HEK293 cells (CXCR2 [11]): weak but similar patterns of calcium mobilization
CXCR1 down-regulation at higher dose (CXCR1 [12]; 50 nM): down-regulate CXCR1 at higher doses
CXCR1 surface expression, chemokine treated (CXCR1 [12]): down-regulated CXCR2 but not CXCR1
CXCR2 down-regulation on monocytes (CXCR2 [13]): down-regulate CXCR2
generation of secondary necrotic cells, HEK293/CXCR2 [14]: not with CXCL1
CXCR1 translocation (internalization) (CXCR1 [15]; [21]): caused only CXCR2 receptor translocation to the cytoplasm
maximum competition of 125I-CXCL8 binding ([16]; 2×10^6 cells): around 50%
displacement of 125I-CXCL8 [16]: partly displace
calcium mobilization in CXCR1 transfected HEK293 cells (CXCR1 [17]): only CXCL8 gave a response
stimulation of migration of monocytes (monocytes [5]): only LL-37 stimulated migration of monocytes

CXCL6: CXC chemokine
affinity for CXCR2 (CXCR2 [9]): high affinity
affinity for CXCR1 (CXCR1 [18]): high affinity

CXCL8: recombinant human chemokine that binds both CXCR1/2
CXCR2 translocation (internalization) (CXCR2 [6]; [22]): translocation of both CXCR1 and CXCR2 to the cytoplasm
[Ca2+]i time of decline to baseline (neutrophils [1]; ATP 5 µM, fMLF 100 nM, CXCL8 10 nM, Fig. 3A): less than 100 s
cross-desensitization of response to CXCL1 (neutrophils [8]; CXCL8 10 nM first, CXCL1 10 nM 160 s later, Fig. 4C): completely blocked
cross-desensitization of response to CXCL7 (neutrophils [8]; CXCL8 10 nM first, CXCL7 10 nM 160 s later, Fig. 4B): completely blocked
cross-desensitization of response to LL-37 (neutrophils [8]; CXCL8 10 nM first, LL-37 5 µM 160 s later, Fig. 4A): completely blocked
cross-desensitization of response to fMLF (neutrophils [8]; CXCL8 10 nM first, fMLF 100 nM 160 s later, Fig. 4D): failed to cross-sensitize fMLF stimulation
affinity for CXCR2 (CXCR2 [9]): high affinity
CXCR2 surface expression, chemokine treated (CXCR2 [10]): significantly down-regulated both CXCR1 and CXCR2
calcium mobilization in CXCR2 transfected HEK293 cells (CXCR2 [11]): weak but similar patterns of calcium mobilization
CXCR1 surface expression, chemokine treated (CXCR1 [12]): significantly down-regulated both CXCR1 and CXCR2
CXCR2 down-regulation on monocytes (CXCR2 [13]): down-regulate CXCR2
affinity for CXCR1 (CXCR1 [18]): high affinity
CXCR1 translocation (internalization) (CXCR1 [15]; [22]): translocation of both CXCR1 and CXCR2 to the cytoplasm
calcium mobilization in CXCR1 transfected HEK293 cells (CXCR1 [17]): gave a response

WKYMVm [reference compound]
calcium flux response in the absence of extracellular Ca2+ (neutrophils [1]; PBS without calcium and magnesium, LL-37 5 µM, WKYMVm 5 µM, ATP 5 µM, Fig. 3C): capable of generating a calcium flux response
cross-desensitization of CXCL1 response by WKYMVm (neutrophils [8]; WKYMVm first, then CXCL1, Supporting information Fig. 3E-F): this was the case for CXCL1
cross-desensitization of LL-37 response by WKYMVm (neutrophils [8]; WKYMVm first, then LL-37, Supporting information Fig. 3C-D): able to block LL-37 stimulated calcium mobilization
CXCR2 surface expression (CXCR2 [10]; [23]): caused down-regulation of both CXCR2 and CXCR1 expression with similar kinetics
CXCR1 surface expression (CXCR1 [12]; [23]): caused down-regulation of both CXCR2 and CXCR1 expression with similar kinetics
CXCR2 down-regulation on monocytes (CXCR2 [13]): down regulated FPR2 and CXCR2
cross-block of LL-37 stimulated calcium mobilization in monocytes (monocytes [19]): neither ATP nor WKYMVm cross-block LL-37 stimulated calcium mobilization
FPR2 down-regulation on monocytes (FPR2): down regulated FPR2 and CXCR2
calcium signal in THP-1 cells (THP-1 cells): but not WKYMVm gives a robust calcium signal
block of LL-37 induced signal by WKYMVm pretreatment (THP-1 cells; WKYMVm first, then LL-37, THP-1): does not block the LL-37 induced signal
stimulation of migration of monocytes (monocytes [5]): only LL-37 stimulated migration of monocytes

pertussis toxin [PTX]
block of FPR- and CXCR-induced oxidase activity of neutrophils (neutrophils [20]): able to block
block of CXCL8, fMLF, LTB4, CXCL6, and MNCF stimulated neutrophil migration (neutrophils [3]; ref [33], [63], [65]): able to block
